# Assay results as given in ChEMBL document CHEMBL4689842, “EUbOPEN Chemogenomics Library wave 1” (2021).
# System: U2OS
# Test: Multiplex assay against U2OS
# Type: toxicity, cell-based
# Conditions: human
# How it was run: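 Phenotypes for tubulin, mitochondrial mass and membrane permeability are expressed as per cents of healthy-nucleus cells. Cells were stained live at seeding with Hoechst33342, BioTracker Green Microtubule Cytoskeleton Dye, MitoTracker Red and Annexin V Alexa Fluor 680, then imaged after compound addition on a CQ1 microscope at 37°C and 5% CO2. Machine-learning gating in CellPathfinder separated Hoechst high-intensity objects from normal cells, divided normal cells by nuclear state (healthy, pyknosed, fragmented) and divided pyknosed cells into mitotic or apoptotic.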
# [1] = 12 h, 1 µM, compound concentration 1 uM, replicate 1
# [2] = 12 h, 1 µM, compound concentration 1 uM, replicate 2
# [3] = 12 h, 10 µM, compound concentration 10 uM, replicate 1
# [4] = 12 h, 10 µM, compound concentration 10 uM, replicate 2
# [5] = 24 h, 1 µM, compound concentration 1 uM, replicate 1
# [6] = 24 h, 1 µM, compound concentration 1 uM, replicate 2
# [7] = 24 h, 10 µM, compound concentration 10 uM, replicate 1
# [8] = 24 h, 10 µM, compound concentration 10 uM, replicate 2
# [9] = 48 h, 1 µM, compound concentration 1 uM, replicate 1
# [10] = 48 h, 1 µM, compound concentration 1 uM, replicate 2
# [11] = 48 h, 10 µM, compound concentration 10 uM, replicate 1
# [12] = 48 h, 10 µM, compound concentration 10 uM, replicate 2
smiles,measurement,setting,value
Cc1c[nH]c2nccc(Oc3c(F)cc(Nc4cc(Cl)nc(N)n4)cc3F)c12 [BAY-549],Population Apoptotic (%),[1],47%
same,Population Fragmented Nuclei (%),[1],15%
same,Population Healthy Nuclei (%),[1],66%
same,Population Hoechst High Intensity Objects (%),[1],6%
same,Population Membrane Permeable-Phenotype (%),[1],15%
same,Population Mitochondria Different-Phenotype (%),[1],12%
same,Population Mitotic Cells (%),[1],52%
same,Population Normal (%),[1],93%
same,Population Pyknosed Nuclei (%),[1],18%
same,Population Tubulin-Different-Phenotype (%),[1],21%
same,Total Cell Count,[1],200
same,Population Apoptotic (%),[2],44%
same,Population Fragmented Nuclei (%),[2],12%
same,Population Healthy Nuclei (%),[2],73%
same,Population Hoechst High Intensity Objects (%),[2],5%
same,Population Membrane Permeable-Phenotype (%),[2],4%
same,Population Mitochondria Different-Phenotype (%),[2],6%
same,Population Mitotic Cells (%),[2],55%
same,Population Normal (%),[2],94%
same,Population Pyknosed Nuclei (%),[2],14%
same,Population Tubulin-Different-Phenotype (%),[2],12%
same,Total Cell Count,[2],68
same,Population Apoptotic (%),[3],48%
same,Population Fragmented Nuclei (%),[3],20%
same,Population Healthy Nuclei (%),[3],59%
same,Population Hoechst High Intensity Objects (%),[3],9%
same,Population Membrane Permeable-Phenotype (%),[3],12%
same,Population Mitochondria Different-Phenotype (%),[3],19%
same,Population Mitotic Cells (%),[3],52%
same,Population Normal (%),[3],90%
same,Population Pyknosed Nuclei (%),[3],20%
same,Population Tubulin-Different-Phenotype (%),[3],16%
same,Total Cell Count,[3],136
same,Population Apoptotic (%),[4],40%
same,Population Fragmented Nuclei (%),[4],17%
same,Population Healthy Nuclei (%),[4],65%
same,Population Hoechst High Intensity Objects (%),[4],6%
same,Population Membrane Permeable-Phenotype (%),[4],7%
same,Population Mitochondria Different-Phenotype (%),[4],10%
same,Population Mitotic Cells (%),[4],60%
same,Population Normal (%),[4],93%
same,Population Pyknosed Nuclei (%),[4],17%
same,Population Tubulin-Different-Phenotype (%),[4],10%
same,Total Cell Count,[4],62
same,Population Apoptotic (%),[5],37%
same,Population Fragmented Nuclei (%),[5],13%
same,Population Healthy Nuclei (%),[5],70%
same,Population Hoechst High Intensity Objects (%),[5],3%
same,Population Membrane Permeable-Phenotype (%),[5],9%
same,Population Mitochondria Different-Phenotype (%),[5],10%
same,Population Mitotic Cells (%),[5],62%
same,Population Normal (%),[5],96%
same,Population Pyknosed Nuclei (%),[5],16%
same,Population Tubulin-Different-Phenotype (%),[5],18%
same,Total Cell Count,[5],226
same,Population Apoptotic (%),[6],46%
same,Population Fragmented Nuclei (%),[6],8%
same,Population Healthy Nuclei (%),[6],71%
same,Population Membrane Permeable-Phenotype (%),[6],5%
same,Population Mitochondria Different-Phenotype (%),[6],7%
same,Population Mitotic Cells (%),[6],53%
same,Population Pyknosed Nuclei (%),[6],20%
same,Total Cell Count,[6],77
same,Population Apoptotic (%),[7],59%
same,Population Fragmented Nuclei (%),[7],25%
same,Population Healthy Nuclei (%),[7],53%
same,Population Hoechst High Intensity Objects (%),[7],8%
same,Population Membrane Permeable-Phenotype (%),[7],12%
same,Population Mitochondria Different-Phenotype (%),[7],19%
same,Population Mitotic Cells (%),[7],40%
same,Population Normal (%),[7],91%
same,Population Pyknosed Nuclei (%),[7],21%
same,Population Tubulin-Different-Phenotype (%),[7],16%
same,Total Cell Count,[7],135
same,Population Apoptotic (%),[8],71%
same,Population Fragmented Nuclei (%),[8],12%
same,Population Healthy Nuclei (%),[8],62%
same,Population Hoechst High Intensity Objects (%),[8],5%
same,Population Membrane Permeable-Phenotype (%),[8],11%
same,Population Mitochondria Different-Phenotype (%),[8],20%
same,Population Mitotic Cells (%),[8],28%
same,Population Normal (%),[8],94%
same,Population Pyknosed Nuclei (%),[8],25%
same,Population Tubulin-Different-Phenotype (%),[8],20%
same,Total Cell Count,[8],59
same,Population Apoptotic (%),[9],60%
same,Population Healthy Nuclei (%),[9],64%
same,Population Hoechst High Intensity Objects (%),[9],2%
same,Population Membrane Permeable-Phenotype (%),[9],8%
same,Population Mitochondria Different-Phenotype (%),[9],13%
same,Population Mitotic Cells (%),[9],39%
same,Population Normal (%),[9],97%
same,Population Pyknosed Nuclei (%),[9],19%
same,Population Tubulin-Different-Phenotype (%),[9],20%
same,Total Cell Count,[9],302
same,Population Apoptotic (%),[10],66%
same,Population Fragmented Nuclei (%),[10],15%
same,Population Healthy Nuclei (%),[10],73%
same,Population Hoechst High Intensity Objects (%),[10],0%
same,Population Membrane Permeable-Phenotype (%),[10],11%
same,Population Mitochondria Different-Phenotype (%),[10],20%
same,Population Mitotic Cells (%),[10],33%
same,Population Normal (%),[10],99%
same,Population Pyknosed Nuclei (%),[10],11%
same,Population Tubulin-Different-Phenotype (%),[10],28%
same,Total Cell Count,[10],106
same,Population Apoptotic (%),[11],60%
same,Population Fragmented Nuclei (%),[11],34%
same,Population Healthy Nuclei (%),[11],41%
same,Population Hoechst High Intensity Objects (%),[11],5%
same,Population Membrane Permeable-Phenotype (%),[11],17%
same,Population Mitochondria Different-Phenotype (%),[11],46%
same,Population Mitotic Cells (%),[11],40%
same,Population Normal (%),[11],94%
same,Population Pyknosed Nuclei (%),[11],24%
same,Population Tubulin-Different-Phenotype (%),[11],19%
same,Total Cell Count,[11],132
same,Population Apoptotic (%),[12],76%
same,Population Fragmented Nuclei (%),[12],12%
same,Population Healthy Nuclei (%),[12],63%
same,Population Hoechst High Intensity Objects (%),[12],8%
same,Population Membrane Permeable-Phenotype (%),[12],25%
same,Population Mitochondria Different-Phenotype (%),[12],51%
same,Population Mitotic Cells (%),[12],23%
same,Population Normal (%),[12],91%
same,Population Pyknosed Nuclei (%),[12],23%
same,Population Tubulin-Different-Phenotype (%),[12],28%
same,Total Cell Count,[12],60
Cc1cccc(CN2CCN(C(c3ccccc3)c3ccc(Cl)cc3)CC2)c1.Cl.Cl (stereo not given),Population Apoptotic (%),[1],27%
same,Population Fragmented Nuclei (%),[1],4%
same,Population Healthy Nuclei (%),[1],87%
same,Population Hoechst High Intensity Objects (%),[1],6%
same,Population Membrane Permeable-Phenotype (%),[1],3%
same,Population Mitochondria Different-Phenotype (%),[1],6%
same,Population Mitotic Cells (%),[1],72%
same,Population Normal (%),[1],93%
same,Population Pyknosed Nuclei (%),[1],7%
same,Population Tubulin-Different-Phenotype (%),[1],3%
same,Total Cell Count,[1],182
same,Population Apoptotic (%),[2],0%
same,Population Fragmented Nuclei (%),[2],16%
same,Population Healthy Nuclei (%),[2],79%
same,Population Hoechst High Intensity Objects (%),[2],8%
same,Population Membrane Permeable-Phenotype (%),[2],4%
same,Population Mitochondria Different-Phenotype (%),[2],26%
same,Population Mitotic Cells (%),[2],100%
same,Population Normal (%),[2],91%
same,Population Pyknosed Nuclei (%),[2],3%
same,Population Tubulin-Different-Phenotype (%),[2],23%
same,Total Cell Count,[2],48
same,Population Apoptotic (%),[3],54%
same,Population Fragmented Nuclei (%),[3],6%
same,Population Healthy Nuclei (%),[3],76%
same,Population Hoechst High Intensity Objects (%),[3],5%
same,Population Membrane Permeable-Phenotype (%),[3],4%
same,Population Mitochondria Different-Phenotype (%),[3],73%
same,Population Mitotic Cells (%),[3],45%
same,Population Normal (%),[3],94%
same,Population Pyknosed Nuclei (%),[3],16%
same,Population Tubulin-Different-Phenotype (%),[3],78%
same,Total Cell Count,[3],149
same,Population Apoptotic (%),[4],50%
same,Population Fragmented Nuclei (%),[4],14%
same,Population Healthy Nuclei (%),[4],72%
same,Population Hoechst High Intensity Objects (%),[4],6%
same,Population Membrane Permeable-Phenotype (%),[4],6%
same,Population Mitochondria Different-Phenotype (%),[4],61%
same,Population Mitotic Cells (%),[4],50%
same,Population Normal (%),[4],93%
same,Population Pyknosed Nuclei (%),[4],13%
same,Population Tubulin-Different-Phenotype (%),[4],47%
same,Total Cell Count,[4],58
same,Population Apoptotic (%),[5],45%
same,Population Fragmented Nuclei (%),[5],7%
same,Population Healthy Nuclei (%),[5],86%
same,Population Hoechst High Intensity Objects (%),[5],5%
same,Population Membrane Permeable-Phenotype (%),[5],2%
same,Population Mitochondria Different-Phenotype (%),[5],8%
same,Population Mitotic Cells (%),[5],54%
same,Population Normal (%),[5],94%
same,Population Pyknosed Nuclei (%),[5],6%
same,Population Tubulin-Different-Phenotype (%),[5],2%
same,Total Cell Count,[5],176
same,Population Apoptotic (%),[6],80%
same,Population Fragmented Nuclei (%),[6],18%
same,Population Healthy Nuclei (%),[6],73%
same,Population Hoechst High Intensity Objects (%),[6],10%
same,Population Membrane Permeable-Phenotype (%),[6],11%
same,Population Mitochondria Different-Phenotype (%),[6],13%
same,Population Mitotic Cells (%),[6],20%
same,Population Normal (%),[6],89%
same,Population Pyknosed Nuclei (%),[6],8%
same,Population Tubulin-Different-Phenotype (%),[6],22%
same,Total Cell Count,[6],47
same,Population Apoptotic (%),[7],42%
same,Population Fragmented Nuclei (%),[7],6%
same,Population Healthy Nuclei (%),[7],74%
same,Population Hoechst High Intensity Objects (%),[7],7%
same,Population Membrane Permeable-Phenotype (%),[7],2%
same,Population Mitochondria Different-Phenotype (%),[7],65%
same,Population Mitotic Cells (%),[7],57%
same,Population Normal (%),[7],92%
same,Population Pyknosed Nuclei (%),[7],19%
same,Population Tubulin-Different-Phenotype (%),[7],61%
same,Total Cell Count,[7],181
same,Population Apoptotic (%),[8],11%
same,Population Fragmented Nuclei (%),[8],10%
same,Population Healthy Nuclei (%),[8],77%
same,Population Hoechst High Intensity Objects (%),[8],5%
same,Population Membrane Permeable-Phenotype (%),[8],5%
same,Population Mitochondria Different-Phenotype (%),[8],63%
same,Population Mitotic Cells (%),[8],88%
same,Population Normal (%),[8],94%
same,Population Pyknosed Nuclei (%),[8],12%
same,Population Tubulin-Different-Phenotype (%),[8],45%
same,Total Cell Count,[8],67
same,Population Apoptotic (%),[9],30%
same,Population Fragmented Nuclei (%),[9],5%
same,Population Healthy Nuclei (%),[9],85%
same,Population Hoechst High Intensity Objects (%),[9],3%
same,Population Membrane Permeable-Phenotype (%),[9],1%
same,Population Mitochondria Different-Phenotype (%),[9],11%
same,Population Mitotic Cells (%),[9],69%
same,Population Normal (%),[9],96%
same,Population Pyknosed Nuclei (%),[9],8%
same,Population Tubulin-Different-Phenotype (%),[9],5%
same,Total Cell Count,[9],192
same,Population Apoptotic (%),[10],0%
same,Population Fragmented Nuclei (%),[10],9%
same,Population Healthy Nuclei (%),[10],84%
same,Population Hoechst High Intensity Objects (%),[10],7%
same,Population Membrane Permeable-Phenotype (%),[10],5%
same,Population Mitochondria Different-Phenotype (%),[10],16%
same,Population Mitotic Cells (%),[10],100%
same,Population Normal (%),[10],92%
same,Population Pyknosed Nuclei (%),[10],6%
same,Population Tubulin-Different-Phenotype (%),[10],24%
same,Total Cell Count,[10],45
same,Population Apoptotic (%),[11],54%
same,Population Fragmented Nuclei (%),[11],8%
same,Population Healthy Nuclei (%),[11],72%
same,Population Hoechst High Intensity Objects (%),[11],4%
same,Population Membrane Permeable-Phenotype (%),[11],3%
same,Population Mitochondria Different-Phenotype (%),[11],42%
same,Population Mitotic Cells (%),[11],45%
same,Population Normal (%),[11],95%
same,Population Pyknosed Nuclei (%),[11],18%
same,Population Tubulin-Different-Phenotype (%),[11],44%
same,Total Cell Count,[11],299
same,Population Apoptotic (%),[12],25%
same,Population Fragmented Nuclei (%),[12],12%
same,Population Healthy Nuclei (%),[12],71%
same,Population Hoechst High Intensity Objects (%),[12],5%
same,Population Membrane Permeable-Phenotype (%),[12],7%
same,Population Mitochondria Different-Phenotype (%),[12],30%
same,Population Mitotic Cells (%),[12],75%
same,Population Normal (%),[12],94%
same,Population Pyknosed Nuclei (%),[12],16%
same,Population Tubulin-Different-Phenotype (%),[12],18%
same,Total Cell Count,[12],95
